ChEMBL document CHEMBL3875159, “High-affinity small molecular blockers of mixed lineage leukemia 1 (MLL1)-WDR5 interaction inhibit MLL1 complex H3K4 methyltransferase activity” (Eur J Med Chem, 2016)
pIC50, pKd: −log10 of the molar value. Each block holds one compound with its values, some of them ahead of it. Active and inactive are the calls of the source. The calls are words filed in the database; no cut-off is given here.

Assays:
[1] = target: T1, WD repeat-containing protein 5 (Homo sapiens, UniProt P61964); assay: Inhibition of 10mer-Thr-FAM probe binding to human WDR5 after 2 hrs by fluorescence polarization assay
[2] = Antiproliferative activity against human MV4-11 cells harboring MLL-AF4 fusion protein after 72 hrs by CCK8 assay; assay type: functional, cell-based; conditions: MV4-11, 72 h
MV4-11 [3] = assay: Induction of apoptosis in human MV4-11 cells harboring MLL-AF4 fusion protein assessed as viable cells at 2.5 uM after 72 hrs by Annexin-V/propidium iodide staining based flow cytometry (reference value: 73.8%); assay type: functional; conditions: MV4-11, 72 h, read-out: Activity
[4] = target: MLL1/ASH2L/RBBP5/WDR5 complex (Homo sapiens, UniProt P61964+Q03164+Q15291+Q9UBL3); assay: Inhibition of recombinant MLL1/ASH2L/RBBP5/WDR5 complex histone methyltransferase activity (unknown origin) by AlphaScreen assay; assay type: protein-complex assay
MV4-11 [5] = assay: Induction of apoptosis in human MV4-11 cells harboring MLL-AF4 fusion protein assessed as late apoptotic cells at 10 uM after 72 hrs by Annexin-V/propidium iodide staining based flow cytometry (reference value: 21.6%); assay type: functional
MV4-11 [6] = assay: Induction of apoptosis in human MV4-11 cells harboring MLL-AF4 fusion protein assessed as viable cells at 5 uM after 72 hrs by Annexin-V/propidium iodide staining based flow cytometry (reference value: 73.8%); assay type: functional; conditions: MV4-11, 72 h, read-out: Activity
[7] = target: T2, Histone-lysine N-methyltransferase 2A/WDR5 (Homo sapiens) (UniProt P61964+Q03164); assay: Inhibition of MLL1-WDR5 protein-protein interaction in human MV4-11 cells harboring MLL-AF4 fusion protein assessed as inhibition of Hoxa9 gene expression at 10 uM after 7 days by RT-PCR method relative to control; assay type: cell-based
Method in brief: (§1)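 MV4-11 cells were treated with DMSO or 0.625, 1.25, 2.5 or 10 μM compound for 7 days. Hoxa9 and Meis-1 expression was measured by RT-PCR against DMSO control. Significance was tested versus the nontreated blank control.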

[8] = target: T2, Histone-lysine N-methyltransferase 2A/WDR5 (Homo sapiens); assay: Inhibition of MLL1-WDR5 protein-protein interaction in human MV4-11 cells harboring MLL-AF4 fusion protein assessed as inhibition of Meis-1 gene expression at 10 uM after 7 days by RT-PCR method relative to control; assay type: cell-based; method in brief: as §1
MV4-11 [9] = assay: Induction of apoptosis in human MV4-11 cells harboring MLL-AF4 fusion protein assessed as viable cells at 10 uM after 72 hrs by Annexin-V/propidium iodide staining based flow cytometry (reference value: 73.8%); assay type: functional; conditions: MV4-11, 72 h, read-out: Activity
[10] = target: T2, Histone-lysine N-methyltransferase 2A/WDR5 (Homo sapiens); assay: Inhibition of MLL1-WDR5 protein-protein interaction in human MV4-11 cells harboring MLL-AF4 fusion protein assessed as inhibition of MLL1 histone methyltransferase activity by measuring reduction in H3K4me1 level at 5 uM after 7 days by Western blot method; assay type: cell-based
Method in brief: (§2)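 MV4-11 cells were exposed to a range of concentrations for 7 days. H3K4me1 and H3K4me2 were detected by western blotting with β-actin as loading control.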

MV4-11 [11] = assay: Induction of apoptosis in human MV4-11 cells harboring MLL-AF4 fusion protein assessed as late apoptotic cells at 2.5 uM after 72 hrs by Annexin-V/propidium iodide staining based flow cytometry (reference value: 21.6%); assay type: functional
[12] = target: T2, Histone-lysine N-methyltransferase 2A/WDR5 (Homo sapiens); assay: Inhibition of MLL1-WDR5 protein-protein interaction in human MV4-11 cells harboring MLL-AF4 fusion protein assessed as inhibition of Hoxa9 gene expression after 7 days by RT-PCR method; assay type: cell-based; method in brief: as §1
MV4-11 [13] = assay: Induction of apoptosis in human MV4-11 cells harboring MLL-AF4 fusion protein assessed as early apoptotic cells at 2.5 uM after 72 hrs by Annexin-V/propidium iodide staining based flow cytometry (reference value: 4.45%); assay type: functional
[14] = target: T1, WD repeat-containing protein 5; assay: Binding affinity to human WDR5 by isothermal titration calorimetry
MV4-11 [15] = assay: Induction of apoptosis in human MV4-11 cells harboring MLL-AF4 fusion protein assessed as necrotic cells at 5 uM after 72 hrs by Annexin-V/propidium iodide staining based flow cytometry (reference value: 0.15%); assay type: functional
MV4-11 [16] = assay: Induction of apoptosis in human MV4-11 cells harboring MLL-AF4 fusion protein assessed as necrotic cells at 2.5 uM after 72 hrs by Annexin-V/propidium iodide staining based flow cytometry (reference value: 0.15%); assay type: functional
[17] = target: T2, Histone-lysine N-methyltransferase 2A/WDR5 (Homo sapiens); assay: Inhibition of MLL1-WDR5 protein-protein interaction in human MV4-11 cells harboring MLL-AF4 fusion protein assessed as inhibition of Meis-1 gene expression at 2.5 uM after 7 days by RT-PCR method relative to control; assay type: cell-based
Method in brief: (§3)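 MV4-11 cells treated for 7 days at 0.625, 1.25, 2.5 and 10 μM, with a DMSO control. Hoxa9 and Meis-1 expression was measured by RT-PCR and compared with the untreated blank control group (*p < 0.05, **p < 0.01).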

MV4-11 [18] = assay: Induction of apoptosis in human MV4-11 cells harboring MLL-AF4 fusion protein assessed as necrotic cells at 10 uM after 72 hrs by Annexin-V/propidium iodide staining based flow cytometry (reference value: 0.15%); assay type: functional
MV4-11 [19] = assay: Induction of apoptosis in human MV4-11 cells harboring MLL-AF4 fusion protein assessed as early apoptotic cells at 10 uM after 72 hrs by Annexin-V/propidium iodide staining based flow cytometry (reference value: 4.45%); assay type: functional
MV4-11 [20] = assay: Induction of apoptosis in human MV4-11 cells harboring MLL-AF4 fusion protein after 72 hrs by Annexin-V/propidium iodide staining based flow cytometry; assay type: functional, cell-based
MV4-11 [21] = assay: Induction of apoptosis in human MV4-11 cells harboring MLL-AF4 fusion protein assessed as late apoptotic cells at 5 uM after 72 hrs by Annexin-V/propidium iodide staining based flow cytometry (reference value: 21.6%); assay type: functional
[22] = target: T2, Histone-lysine N-methyltransferase 2A/WDR5 (Homo sapiens); assay: Inhibition of MLL1-WDR5 protein-protein interaction in human MV4-11 cells harboring MLL-AF4 fusion protein assessed as inhibition of Meis-1 gene expression after 7 days by RT-PCR method; assay type: cell-based; method in brief: as §1
MV4-11 [23] = assay: Induction of apoptosis in human MV4-11 cells harboring MLL-AF4 fusion protein assessed as early apoptotic cells at 5 uM after 72 hrs by Annexin-V/propidium iodide staining based flow cytometry (reference value: 4.45%); assay type: functional
[24] = target: T2, Histone-lysine N-methyltransferase 2A/WDR5 (Homo sapiens); assay: Inhibition of MLL1-WDR5 protein-protein interaction in human MV4-11 cells harboring MLL-AF4 fusion protein assessed as inhibition of MLL1 histone methyltransferase activity by measuring reduction in H3K4me2 level after 7 days by Western blot method; assay type: cell-based; method in brief: as §2
[25] = target: T2, Histone-lysine N-methyltransferase 2A/WDR5 (Homo sapiens); assay: Inhibition of MLL1-WDR5 protein-protein interaction in human MV4-11 cells harboring MLL-AF4 fusion protein assessed as inhibition of Hoxa9 gene expression at 2.5 uM after 7 days by RT-PCR method relative to control; assay type: cell-based; method in brief: as §3

Structure (SMILES): CCC(=O)Nc1ccc(-c2ccc(N3CCN(C)CC3)c(NC(=O)c3cc(N)c(F)c(C)c3Cl)c2)cc1
pIC50 [1]: 7.09
pIC50 [2]: 5.19

Structure (SMILES): Cc1c(F)ccc(C(=O)Nc2cc([N+](=O)[O-])ccc2N2CCN(Cc3ccccc3)CC2)c1Cl
pIC50 [1]: < 4.70

Structure (SMILES): Cc1c(F)c(N)cc(C(=O)Nc2cc(-c3ccc(NC(=O)C(C)C)cc3)ccc2N2CCN(C)CC2)c1Cl
pIC50 [1]: 7.02
pIC50 [2]: 5.35

Structure (SMILES): CN1CCN(c2ccc(-c3ccc(N)cc3)cc2NC(=O)c2cccc(N)c2)CC1
pIC50 [1]: < 4.70

Structure (SMILES): CN1CCN(c2ccc(-c3ccc([N+](=O)[O-])cc3)cc2NC(=O)c2ccc(F)c([N+](=O)[O-])c2)CC1
pIC50 [1]: 5.96

Structure (SMILES): Cc1c(F)c(N)cc(C(=O)Nc2cc(-c3ccc(NC(=O)CN)cc3)ccc2N2CCN(C)CC2)c1Cl
pIC50 [1]: 7.20
pIC50 [2]: 4.88

Structure (SMILES): CC(=O)Nc1cc(C(=O)Nc2cc(-c3ccc([N+](=O)[O-])cc3)ccc2N2CCN(C)CC2)c(Cl)c(C)c1F
pIC50 [1]: < 4.70

Structure (SMILES): Cc1c(F)c(N)cc(C(=O)Nc2cc(-c3ccc(NC(=O)C4CC4)cc3)ccc2N2CCN(C)CC2)c1Cl
pIC50 [1]: 7.12
pIC50 [2]: 5.32

Structure (SMILES): Cc1c(F)c(N)cc(C(=O)Nc2cc(-c3ccc(NC(=O)CNC(=O)OC(C)(C)C)cc3)ccc2N2CCN(C)CC2)c1Cl
pIC50 [1]: 5.81
pIC50 [2]: 5.39

Second part, led by results:

pIC50 [1]: 6.54
Structure (SMILES): Cc1c(F)c([N+](=O)[O-])cc(C(=O)Nc2cc(-c3ccc([N+](=O)[O-])cc3)ccc2N2CCN(C)CC2)c1Cl

pIC50 [1]: 7.09
Structure (SMILES): Cc1c(F)c(N)cc(C(=O)Nc2cc(-c3ccc(NC(=O)CCCNC(=O)OC(C)(C)C)cc3)ccc2N2CCN(C)CC2)c1Cl
pIC50 [2]: 5.32

pIC50 [1]: 6.99
Structure (SMILES): Cc1c(F)c(N)cc(C(=O)Nc2cc(-c3ccc(NC(=O)CCNC(=O)OC(C)(C)C)cc3)ccc2N2CCN(C)CC2)c1Cl
pIC50 [2]: 5.34

pIC50 [1]: 6.98
Structure (SMILES): Cc1c(F)c(N)cc(C(=O)Nc2cc(-c3ccc(NC(=O)CC(C)C)cc3)ccc2N2CCN(C)CC2)c1Cl
pIC50 [2]: 5.41

pIC50 [1]: < 4.70
Structure (SMILES): Cc1c(F)ccc(C(=O)Nc2cc([N+](=O)[O-])ccc2N2CCN(c3ccc(F)cc3)CC2)c1Cl

pIC50 [1]: < 4.70
Structure (SMILES): Cc1c(F)ccc(C(=O)Nc2cc([N+](=O)[O-])ccc2NCCCn2ccnc2)c1Cl

pIC50 [1]: 5.87
Structure (SMILES): CC(=O)Nc1cc(C(=O)Nc2cc(-c3ccncc3)ccc2N2CCN(C)CC2)c(Cl)c(C)c1F

pIC50 [1]: 5.50
Structure (SMILES): CC(=O)Nc1cc(C(=O)Nc2cc(-c3ccc(N)cc3)ccc2N2CCN(C)CC2)c(Cl)c(C)c1F

pIC50 [1]: < 4.70
Structure (SMILES): COc1ccc(N2CCN(c3ccc([N+](=O)[O-])cc3NC(=O)c3ccc(F)c(C)c3Cl)CC2)cc1

pIC50 [4]: 5.78
inhibition [7]: 80%
inhibition [8]: 80%
inhibition [10]: Active
inhibition [12]: Dose-dependent effect
pKd [14]: 6.69
inhibition [17]: 50%
inhibition [22]: Dose-dependent effect
inhibition [24]: Dose-dependent effect
inhibition [25]: 50%
Structure (SMILES): Cc1c(F)c(N)cc(C(=O)Nc2cc(-c3ccc(N)cc3)ccc2N2CCN(C)CC2)c1Cl
viability at 2.5 µM (MV4-11 [3]): 70.9%
Activity (MV4-11 [5]): 49.75%
viability at 5 µM (MV4-11 [6]): 58.5%
viability at 10 µM (MV4-11 [9]): 36.3%
Activity (MV4-11 [11]): 23.55%
Activity (MV4-11 [13]): 5.5%
Activity (MV4-11 [15]): 0%
pIC50 [2]: 4.75
Activity (MV4-11 [16]): 0.05%
Activity (MV4-11 [18]): 0.15%
Activity (MV4-11 [19]): 13.8%
Activity (MV4-11 [20]): Dose-dependent effect
Activity (MV4-11 [21]): 33.55%
Activity (MV4-11 [23]): 7.95%
